These results are taken from the RNAGym collection of RNA variant scans (doi:10.1038/nmeth.2970).

The chains are these.
B1: NELF-E aptamer (parent)
chain: CCCAACGACUGCCGAGCGAGAUUACGCUUGAGCGCCCCACUGAGGAUGCCCACGGGCGAUUGGGGCACGG

In the series the parent is B1. Description: HiTS-RAP. The following applies: with NELF-E (Drosophila). The method in brief:
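Aptamer DNA templates bearing a T7 promoter and a ter site were sequenced on an Illumina GAIIx flowcell. T7 RNA polymerase then transcribed them in situ, and GST-Tus halted transcription over 30 minutes at 37°C. After a 30-minute room-temperature equilibration with NELF-E-mOrange at 0.064 to 1000 nM in HEPES binding buffer, clusters were imaged, using only the first binding curve. Intensities normalised to sequencing intensity were averaged per sequence and fitted with weighted Hill fits to give Kd, retaining only fits whose variance stayed under 1,000,000.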
In general, Kd refers to the equilibrium constant for the complex coming apart. As for CUCAACGACUGCCGAGCGAGAUUACGCUUGAGCGCCCCACUGAGGAUGCCCACGGGCGAUUGGGGCACGG [C2U], the Kd stood at 5.27 nM.
Turning to CACAACGACUGCCGAGCGAGAUUACGCUUGAGCGCCCCACUGAGGAUGCCCACGGGCGAUUGGGGCACGG [C2A], the Kd was 5.18 nM.
The result for CGCAACGACUGCCGAGCGAGAUUACGCUUGAGCGCCCCACUGAGGAUGCCCACGGGCGAUUGGGGCACGG [C2G] reads 5.3 nM; that for CCCGACGACUGCCGAGCGAGAUUACGCUUGAGCGCCCCACUGAGGAUGCCCACGGGCGAUUGGGGCACGG [A4G], 5.08 nM.
The result for CCCCACGACUGCCGAGCGAGAUUACGCUUGAGCGCCCCACUGAGGAUGCCCACGGGCGAUUGGGGCACGG [A4C] reads 6.33 nM; that for CCCCACGACUGCCGAGCGAGAUGACGCUUGAGCGCCCCACUGAGGAUGCCCACGGGCGAUUGGGGCACGG [A4C U23G], 7.29 nM; that for CCCCACGACUGCCGAGCGAGAUUACGCUGGAGCGCCCCACUGAGGAUGCCCACGGGCGAUUGGGGCACGG [A4C U29G], 7.86 nM.
The result for CCAAACGACUGCCGAGCGAGAUUACGCUUGAGCGCCCCACUGAGGAUGCCCACGGGCGAUUGGGGCACGG [C3A] reads 5.8 nM; that for CCGAACGACUGCCGAGCGAGAUUACGCUUGAGCGCCCCACUGAGGAUGCCCACGGGCGAUUGGGGCACGG [C3G], 5.16 nM.
For the variant CCUAACGACUGCCGAGCGAGAUUACGCUUGAGCGCCCCACUGAGGAUGCCCACGGGCGAUUGGGGCACGG [C3U], the Kd amounted to 5.55 nM.
For CCCCACGAGUGCCGAGCGAGAUUACGCUUGAGCGCCCCACUGAGGAUGCCCACGGGCGAUUGGGGCACGG [A4C C9G], the Kd was found to be 7.49 nM.
The value for CCCCACGACUGGCGAGCGAGAUUACGCUUGAGCGCCCCACUGAGGAUGCCCACGGGCGAUUGGGGCACGG [A4C C12G] was 7.65 nM; that for CCCCACGACUGCCGAGCGAGAGUACGCUUGAGCGCCCCACUGAGGAUGCCCACGGGCGAUUGGGGCACGG [A4C U22G] was 6.04 nM.
The value for CCCGACGACUGCCGAGCGAGGUUACGCUUGAGCGCCCCACUGAGGAUGCCCACGGGCGAUUGGGGCACGG [A4G A21G] was 6 nM.
The value for CCCGACGACUGCCGAGCGAGUUUACGCUUGAGCGCCCCACUGAGGAUGCCCACGGGCGAUUGGGGCACGG [A4G A21U] was 5.84 nM.
For the variant CCCCACGACUGCCGAGCGAGAUUGCGCUUGAGCGCCCCACUGAGGAUGCCCACGGGCGAUUGGGGCACGG [A4C A24G], the Kd came out at 7.08 nM.
The value for GCCAACGACUGCCGAGCGAGAUUACGCUUGAGCGCCCCACUGAGGAUGCCCACGGGCGAUUGGGGCACGG [C1G] was 4.93 nM.
The result for ACCAACGACUGCCGAGCGAGAUUACGCUUGAGCGCCCCACUGAGGAUGCCCACGGGCGAUUGGGGCACGG [C1A] reads 4.94 nM; that for UCCAACGACUGCCGAGCGAGAUUACGCUUGAGCGCCCCACUGAGGAUGCCCACGGGCGAUUGGGGCACGG [C1U], 4.73 nM; that for CCCGACGCCUGCCGAGCGAGAUUACGCUUGAGCGCCCCACUGAGGAUGCCCACGGGCGAUUGGGGCACGG [A4G A8C], 6.29 nM.
The value for CCCGACGUCUGCCGAGCGAGAUUACGCUUGAGCGCCCCACUGAGGAUGCCCACGGGCGAUUGGGGCACGG [A4G A8U] was 6.21 nM.
For CCCGACGGCUGCCGAGCGAGAUUACGCUUGAGCGCCCCACUGAGGAUGCCCACGGGCGAUUGGGGCACGG [A4G A8G], the Kd is 5.83 nM.
The result for CCCCACGACGGCCGAGCGAGAUUACGCUUGAGCGCCCCACUGAGGAUGCCCACGGGCGAUUGGGGCACGG [A4C U10G] reads 6.48 nM; that for CCCCGCGACUGCCGAGCGAGAUUACGCUUGAGCGCCCCACUGAGGAUGCCCACGGGCGAUUGGGGCACGG [A4C A5G], 6.09 nM; that for CCCCACUACUGCCGAGCGAGAUUACGCUUGAGCGCCCCACUGAGGAUGCCCACGGGCGAUUGGGGCACGG [A4C G7U], 6.88 nM.
Consider CCCCACGACUGCCGAGCGAGAUUACGCUUGAGCGCCCCACGGAGGAUGCCCACGGGCGAUUGGGGCACGG [A4C U41G], for which the Kd was determined as 8.98 nM.
The value for CCCGACGACUGCCGAGCGCGAUUACGCUUGAGCGCCCCACUGAGGAUGCCCACGGGCGAUUGGGGCACGG [A4G A19C] was 4.21 nM.
The result for CCCGACGACUGCCGAGCGGGAUUACGCUUGAGCGCCCCACUGAGGAUGCCCACGGGCGAUUGGGGCACGG [A4G A19G] reads 5.64 nM; that for CCCGACGACUGCCGAGCGUGAUUACGCUUGAGCGCCCCACUGAGGAUGCCCACGGGCGAUUGGGGCACGG [A4G A19U], 6.08 nM; that for CCCGACGACUGCCGAGCGAGAUUUCGCUUGAGCGCCCCACUGAGGAUGCCCACGGGCGAUUGGGGCACGG [A4G A24U], 6.89 nM.
The result for CCCGACGACUGCCGAGCGAGAUUGCGCUUGAGCGCCCCACUGAGGAUGCCCACGGGCGAUUGGGGCACGG [A4G A24G] reads 6.26 nM.
Consider CCCCACGGCUGCCGAGCGAGAUUACGCUUGAGCGCCCCACUGAGGAUGCCCACGGGCGAUUGGGGCACGG [A4C A8G], for which the Kd came to 6.82 nM.
The result for CCCGACGACUGCCGUGCGAGAUUACGCUUGAGCGCCCCACUGAGGAUGCCCACGGGCGAUUGGGGCACGG [A4G A15U] reads 6.63 nM; that for CCCGACGACUGCCGGGCGAGAUUACGCUUGAGCGCCCCACUGAGGAUGCCCACGGGCGAUUGGGGCACGG [A4G A15G], 4.97 nM; that for CCCGGCGACUGCCGAGCGAGAUUACGCUUGAGCGCCCCACUGAGGAUGCCCACGGGCGAUUGGGGCACGG [A4G A5G], 5.81 nM.
The result for CCCGCCGACUGCCGAGCGAGAUUACGCUUGAGCGCCCCACUGAGGAUGCCCACGGGCGAUUGGGGCACGG [A4G A5C] reads 6.45 nM.
For the variant CCCGUCGACUGCCGAGCGAGAUUACGCUUGAGCGCCCCACUGAGGAUGCCCACGGGCGAUUGGGGCACGG [A4G A5U], the Kd is 5.91 nM.
The value for CCCCAGGACUGCCGAGCGAGAUUACGCUUGAGCGCCCCACUGAGGAUGCCCACGGGCGAUUGGGGCACGG [A4C C6G] was 8.66 nM; that for CCCCACGACUGCCUAGCGAGAUUACGCUUGAGCGCCCCACUGAGGAUGCCCACGGGCGAUUGGGGCACGG [A4C G14U] was 7.54 nM.
